# Laboratory results as given in ChEMBL document CHEMBL5724801, “EUbOPEN Chemogenomics Library - Multiplex” (2024).
# Several values for one entry are separate records, joined by “and”; a condition that tells them apart may be missing. Identical values can stand only once.
# Tested on: U2OS
# Experiment: Multiplex assay against U2OS
# Format: toxicity, cell-based
# Settings: human
# How it was run: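 Cells stained live at seeding with Hoechst33342, BioTracker Green Microtubule Cytoskeleton Dye, MitoTracker Red and Annexin V Alexa Fluor 680 were imaged on a CQ1 microscope at 37°C and 5% CO2 after compound addition. Their classification by CellPathfinder machine-learning gating ran from Hoechst high-intensity objects versus normal cells, to healthy, pyknosed or fragmented nuclei among normal cells, to mitotic or apoptotic among pyknosed cells. Tubulin, mitochondrial-mass and membrane-permeability phenotypes are per cents of healthy-nucleus cells.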
# [1] = 12 h, 1 µM, compound concentration 1 uM
# [2] = 12 h, 10 µM, compound concentration 10 uM
# [3] = 24 h, 1 µM, compound concentration 1 uM
# [4] = 24 h, 10 µM, compound concentration 10 uM
# [5] = 48 h, 1 µM, compound concentration 1 uM
# [6] = 48 h, 10 µM, compound concentration 10 uM
smiles,measurement,setting,value
CN(C)Cc1cccc(NC(=C2C(=O)Nc3cc(C(=O)N(C)C)ccc32)c2ccccc2)c1,Population Apoptotic (%),[1],28.26% and 30.43%
same,Population Fragmented Nuclei (%),[1],2.06% and 3.41%
same,Population Healthy Nuclei (%),[1],87.39% and 83.52%
same,Population Hoechst High Intensity Objects (%),[1],0%
same,Population Membrane Permeable-Phenotype (%),[1],0.52% and 6.8%
same,Population Mitochondria Different-Phenotype (%),[1],0% and 12.24%
same,Population Mitotic Cells (%),[1],71.74% and 69.57%
same,Population Normal (%),[1],100%
same,Population Pyknosed Nuclei (%),[1],10.55% and 13.07%
same,Population Tubulin-Different-Phenotype (%),[1],2.1% and 0.68%
same,Total Cell Count,[1],436 and 176
same,Population Apoptotic (%),[2],55.32% and 60.53%
same,Population Fragmented Nuclei (%),[2],3.8% and 4.6%
same,Population Healthy Nuclei (%),[2],81.33% and 73.56%
same,Population Hoechst High Intensity Objects (%),[2],0%
same,Population Membrane Permeable-Phenotype (%),[2],17.12% and 38.28%
same,Population Mitotic Cells (%),[2],44.68% and 39.47%
same,Population Normal (%),[2],100%
same,Population Pyknosed Nuclei (%),[2],14.87% and 21.84%
same,Population Tubulin-Different-Phenotype (%),[2],58.37% and 42.19%
same,Total Cell Count,[2],316 and 174
same,Population Apoptotic (%),[3],51.56% and 40%
same,Population Fragmented Nuclei (%),[3],1.88% and 1.95%
same,Population Healthy Nuclei (%),[3],87.2% and 85.85%
same,Population Hoechst High Intensity Objects (%),[3],0.17% and 0%
same,Population Membrane Permeable-Phenotype (%),[3],1.76% and 3.98%
same,Population Mitotic Cells (%),[3],48.44% and 60%
same,Population Normal (%),[3],99.83% and 100%
same,Population Pyknosed Nuclei (%),[3],10.92% and 12.2%
same,Population Tubulin-Different-Phenotype (%),[3],1.96% and 2.27%
same,Total Cell Count,[3],587 and 205
same,Population Apoptotic (%),[4],70.87% and 69.84%
same,Population Fragmented Nuclei (%),[4],5.07% and 6.21%
same,Population Healthy Nuclei (%),[4],65.92% and 58.19%
same,Population Hoechst High Intensity Objects (%),[4],0.28% and 0%
same,Population Membrane Permeable-Phenotype (%),[4],18.8% and 30.1%
same,Population Mitotic Cells (%),[4],29.13% and 30.16%
same,Population Normal (%),[4],99.72% and 100%
same,Population Pyknosed Nuclei (%),[4],29.01% and 35.59%
same,Population Tubulin-Different-Phenotype (%),[4],47.86% and 58.25%
same,Total Cell Count,[4],356 and 177
same,Population Apoptotic (%),[5],54.74% and 41.51%
same,Population Fragmented Nuclei (%),[5],2.6% and 1.21%
same,Population Healthy Nuclei (%),[5],87.9% and 82.73%
same,Population Hoechst High Intensity Objects (%),[5],0%
same,Population Membrane Permeable-Phenotype (%),[5],1.02% and 2.56%
same,Population Mitochondria Different-Phenotype (%),[5],0% and 5.13%
same,Population Mitotic Cells (%),[5],45.26% and 58.49%
same,Population Normal (%),[5],100%
same,Population Pyknosed Nuclei (%),[5],9.5% and 16.06%
same,Population Tubulin-Different-Phenotype (%),[5],0.57% and 2.56%
same,Population Apoptotic (%),[6],82.42% and 88.41%
same,Population Fragmented Nuclei (%),[6],3.22% and 2.72%
same,Population Healthy Nuclei (%),[6],72.39% and 59.78%
same,Population Hoechst High Intensity Objects (%),[6],0%
same,Population Mitochondria Different-Phenotype (%),[6],14.07% and 38.18%
same,Population Mitotic Cells (%),[6],17.58% and 11.59%
same,Population Normal (%),[6],100%
same,Population Pyknosed Nuclei (%),[6],24.4% and 37.5%
same,Population Tubulin-Different-Phenotype (%),[6],61.85% and 69.09%
same,Total Cell Count,[6],373 and 184
Cc1c(Cc2ccc3ccccc3n2)c2cc(F)ccc2n1CC(=O)O [TIMAPIPRANT],Population Apoptotic (%),[1],84% and 83%
same,Population Fragmented Nuclei (%),[1],21% and 22%
same,Population Healthy Nuclei (%),[1],69% and 70%
same,Population Hoechst High Intensity Objects (%),[1],2% and 1%
same,Population Membrane Permeable-Phenotype (%),[1],3% and 4%
same,Population Mitochondria Different-Phenotype (%),[1],1% and 4%
same,Population Mitotic Cells (%),[1],16%
same,Population Normal (%),[1],97% and 98%
same,Population Pyknosed Nuclei (%),[1],8% and 6%
same,Population Tubulin-Different-Phenotype (%),[1],1% and 3%
same,Population Apoptotic (%),[2],75% and 68%
same,Population Fragmented Nuclei (%),[2],30% and 12%
same,Population Healthy Nuclei (%),[2],62% and 75%
same,Population Hoechst High Intensity Objects (%),[2],2% and 0%
same,Population Membrane Permeable-Phenotype (%),[2],4% and 6%
same,Population Mitochondria Different-Phenotype (%),[2],1% and 3%
same,Population Mitotic Cells (%),[2],25% and 31%
same,Population Normal (%),[2],97% and 99%
same,Population Pyknosed Nuclei (%),[2],6% and 12%
same,Population Tubulin-Different-Phenotype (%),[2],2% and 3%
same,Total Cell Count,[2],244 and 132
same,Population Apoptotic (%),[3],96% and 100%
same,Population Fragmented Nuclei (%),[3],18% and 19%
same,Population Healthy Nuclei (%),[3],73%
same,Population Hoechst High Intensity Objects (%),[3],1%
same,Population Membrane Permeable-Phenotype (%),[3],6% and 7%
same,Population Mitochondria Different-Phenotype (%),[3],3% and 2%
same,Population Mitotic Cells (%),[3],3% and 0%
same,Population Normal (%),[3],98%
same,Population Pyknosed Nuclei (%),[3],7%
same,Population Tubulin-Different-Phenotype (%),[3],4% and 3%
same,Population Apoptotic (%),[4],94% and 72%
same,Population Fragmented Nuclei (%),[4],26% and 18%
same,Population Healthy Nuclei (%),[4],66% and 74%
same,Population Hoechst High Intensity Objects (%),[4],1% and 0%
same,Population Membrane Permeable-Phenotype (%),[4],6% and 8%
same,Population Mitochondria Different-Phenotype (%),[4],2%
same,Population Normal (%),[4],98% and 100%
same,Population Pyknosed Nuclei (%),[4],6% and 7%
same,Population Tubulin-Different-Phenotype (%),[4],3%
same,Total Cell Count,[4],278 and 152
same,Population Apoptotic (%),[5],88% and 90%
same,Population Fragmented Nuclei (%),[5],16% and 22%
same,Population Healthy Nuclei (%),[5],77% and 71%
same,Population Hoechst High Intensity Objects (%),[5],1% and 2%
same,Population Membrane Permeable-Phenotype (%),[5],4% and 12%
same,Population Mitochondria Different-Phenotype (%),[5],3% and 5%
same,Population Mitotic Cells (%),[5],11% and 10%
same,Population Normal (%),[5],98% and 97%
same,Population Pyknosed Nuclei (%),[5],6%
same,Population Tubulin-Different-Phenotype (%),[5],3% and 6%
same,Population Apoptotic (%),[6],100% and 92%
same,Population Fragmented Nuclei (%),[6],19% and 13%
same,Population Healthy Nuclei (%),[6],74% and 80%
same,Population Hoechst High Intensity Objects (%),[6],0% and 2%
same,Population Membrane Permeable-Phenotype (%),[6],3% and 5%
same,Population Mitochondria Different-Phenotype (%),[6],1% and 3%
same,Population Mitotic Cells (%),[6],0% and 7%
same,Population Normal (%),[6],99% and 97%
same,Population Pyknosed Nuclei (%),[6],6%
same,Population Tubulin-Different-Phenotype (%),[6],1% and 3%
same,Total Cell Count,[6],392 and 204
Cc1cc(NC(=O)c2cccc(NC(=O)/C=C/CN(C)C)c2)ccc1Nc1nccc(-c2cccnc2)n1,Population Apoptotic (%),[1],27.59% and 30.56%
same,Population Fragmented Nuclei (%),[1],1.96% and 1.23%
same,Population Healthy Nuclei (%),[1],90.93% and 76.69%
same,Population Hoechst High Intensity Objects (%),[1],0%
same,Population Membrane Permeable-Phenotype (%),[1],0.54% and 4%
same,Population Mitochondria Different-Phenotype (%),[1],0% and 11.2%
same,Population Mitotic Cells (%),[1],72.41% and 69.44%
same,Population Normal (%),[1],100%
same,Population Tubulin-Different-Phenotype (%),[1],1.35% and 1.6%
same,Total Cell Count,[1],408 and 163
same,Population Apoptotic (%),[2],30.59% and 26%
same,Population Fragmented Nuclei (%),[2],2.2% and 3.08%
same,Population Healthy Nuclei (%),[2],71.07% and 58.46%
same,Population Hoechst High Intensity Objects (%),[2],0%
same,Population Membrane Permeable-Phenotype (%),[2],61.06% and 84.21%
same,Population Mitotic Cells (%),[2],69.41% and 74%
same,Population Normal (%),[2],100%
same,Population Pyknosed Nuclei (%),[2],26.73% and 38.46%
same,Population Tubulin-Different-Phenotype (%),[2],71.68% and 55.26%
same,Total Cell Count,[2],318 and 130
same,Population Apoptotic (%),[3],35.71% and 38.71%
same,Population Fragmented Nuclei (%),[3],1.26% and 5.24%
same,Population Healthy Nuclei (%),[3],91.2% and 80%
same,Population Hoechst High Intensity Objects (%),[3],0%
same,Population Membrane Permeable-Phenotype (%),[3],0.79% and 4.17%
same,Population Mitotic Cells (%),[3],64.29% and 61.29%
same,Population Normal (%),[3],100%
same,Population Pyknosed Nuclei (%),[3],7.54% and 14.76%
same,Population Tubulin-Different-Phenotype (%),[3],0.79% and 1.19%
same,Total Cell Count,[3],557 and 210
same,Population Apoptotic (%),[4],56.85% and 76.53%
same,Population Fragmented Nuclei (%),[4],2.51% and 3.51%
same,Population Hoechst High Intensity Objects (%),[4],0.31% and 0%
same,Population Membrane Permeable-Phenotype (%),[4],25.44% and 41.67%
same,Population Mitochondria Different-Phenotype (%),[4],21.93% and 41.67%
same,Population Mitotic Cells (%),[4],43.15% and 23.47%
same,Population Normal (%),[4],99.69% and 100%
same,Population Pyknosed Nuclei (%),[4],61.76% and 85.96%
same,Population Tubulin-Different-Phenotype (%),[4],54.39% and 58.33%
same,Total Cell Count,[4],320 and 114
same,Population Apoptotic (%),[5],41.94% and 59.02%
same,Population Fragmented Nuclei (%),[5],4.41% and 6.54%
same,Population Healthy Nuclei (%),[5],86.07% and 73.53%
same,Population Hoechst High Intensity Objects (%),[5],0% and 0.33%
same,Population Membrane Permeable-Phenotype (%),[5],0.6% and 3.11%
same,Population Mitochondria Different-Phenotype (%),[5],0% and 7.56%
same,Population Mitotic Cells (%),[5],58.06% and 40.98%
same,Population Normal (%),[5],100% and 99.67%
same,Population Pyknosed Nuclei (%),[5],9.53% and 19.93%
same,Population Tubulin-Different-Phenotype (%),[5],1.67% and 0.89%
same,Population Apoptotic (%),[6],92.36% and 96.04%
same,Population Fragmented Nuclei (%),[6],3.57% and 4%
same,Population Healthy Nuclei (%),[6],7.14% and 15.2%
same,Population Hoechst High Intensity Objects (%),[6],0%
same,Population Mitotic Cells (%),[6],7.64% and 3.96%
same,Population Normal (%),[6],100%
same,Population Pyknosed Nuclei (%),[6],89.29% and 80.8%
same,Total Cell Count,[6],308 and 125
